Results reported in ChEMBL document CHEMBL5247599, “New β-arylchalcogeno amines with procognitive properties targeting Carbonic Anhydrases and Monoamine Oxidases” (Eur J Med Chem, 2022).
The source made the active and inactive calls. The rule behind the calls is not given here.

Tests used:
[1] = target: Carbonic anhydrase 1 (Homo sapiens) (UniProt P00915); assay: Binding affinity to human CA1 by phenol red dye based stopped flow CO2 hydration assay
Summary of the method: (§1)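 Purified recombinant human CA isoforms. CA-catalysed CO2 hydration was followed by stopped-flow with phenol red at 557 nm, taking initial rates over 10–100 s from at least six traces of the first 5–10% of reaction. Uncatalysed rates were subtracted. Activator stocks were 0.1 mM in deionised water, diluted down to 0.1 nM in assay buffer. K_A came from non-linear least-squares Michaelis–Menten fitting.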

[2] = target: Carbonic anhydrase 2 (Homo sapiens) (UniProt P00918); assay: Binding affinity to human CA2 by phenol red dye based stopped flow CO2 hydration assay; summary of the method: as §1
[3] = target: Carbonic anhydrase 3 (Homo sapiens) (UniProt P07451); assay: Binding affinity to human CA3 by phenol red dye based stopped flow CO2 hydration assay; conditions: filed as activator; summary of the method: as §1
[4] = target: Carbonic anhydrase 4 (Homo sapiens) (UniProt P22748); assay: Binding affinity to human CA4 by phenol red dye based stopped flow CO2 hydration assay; conditions: filed as activator; summary of the method: as §1
[5] = target: Carbonic anhydrase 5A, mitochondrial (Homo sapiens) (UniProt P35218); assay: Binding affinity to human CA5a by phenol red dye based stopped flow CO2 hydration assay; conditions: filed as activator; summary of the method: as §1
[6] = target: Carbonic anhydrase 5B, mitochondrial (Homo sapiens) (UniProt Q9Y2D0); assay: Binding affinity to human CA5b by phenol red dye based stopped flow CO2 hydration assay; conditions: filed as activator; summary of the method: as §1
[7] = target: Carbonic anhydrase 6 (Homo sapiens) (UniProt P23280); assay: Binding affinity to human CA6 by phenol red dye based stopped flow CO2 hydration assay; summary of the method: as §1
[8] = target: Carbonic anhydrase 7 (Homo sapiens) (UniProt P43166); assay: Binding affinity to human CA7 by phenol red dye based stopped flow CO2 hydration assay; conditions: filed as activator; summary of the method: as §1
[9] = target: Carbonic anhydrase 9 (Homo sapiens) (UniProt Q16790); assay: Binding affinity to human CA9 by phenol red dye based stopped flow CO2 hydration assay; summary of the method: as §1
[10] = target: Carbonic anhydrase 12 (Homo sapiens) (UniProt O43570); assay: Binding affinity to human CA12 by phenol red dye based stopped flow CO2 hydration assay; conditions: filed as activator; summary of the method: as §1
[11] = target: Carbonic anhydrase 13 (Homo sapiens) (UniProt Q8N1Q1); assay: Binding affinity to human CA13 by phenol red dye based stopped flow CO2 hydration assay; conditions: filed as activator; summary of the method: as §1
[12] = target: Carbonic anhydrase 14 (Homo sapiens) (UniProt Q9ULX7); assay: Binding affinity to human CA14 by phenol red dye based stopped flow CO2 hydration assay; conditions: filed as activator; summary of the method: as §1
[13] = Toxicity in C57Bl6 mouse assessed as reduction in distance travel at 50 nmol/uL administered directly into lateral ventricle by open field test; conditions: in vivo, icv_or_intrathecal
Summary of the method: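 Cannulated adult male C57Bl6 mice were placed in a 60×70 cm open-field arena 30 min after a 5 µL lateral-ventricle infusion. Total distance travelled over a 5-min session was recorded by overhead video tracking.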

[14] = Toxicity in overnight fasted C57Bl6 mouse assessed as reduction in food intake at 50 nmol/uL administered directly into lateral ventricle measured for 2 hrs; conditions: in vivo, icv_or_intrathecal
Summary of the method: (§2)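 Overnight-fasted male C57Bl6 mice received a lateral-ventricle infusion. Food was presented 30 min later, and intake was recorded at 0.5 h intervals over 2 h as cumulative consumption corrected for body weight; n = 8–9 per group.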

[15] = Toxicity in overnight fasted C57Bl6 mouse assessed as reduction in food intake at 50 nmol/uL administered directly into lateral ventricle measured for 30 mins; conditions: in vivo, icv_or_intrathecal, 0.5 h; summary of the method: as §2
[16] = target: T1, Amine oxidase [flavin-containing] A (Homo sapiens, UniProt P21397); assay: Inhibition of human recombinant MAO-A assessed as inhibition of 4-hydroxyquinoline formation using kynuramine as substrate by fluorescence spectrophotometry analysis
T1 sequence (P21397 whole entry): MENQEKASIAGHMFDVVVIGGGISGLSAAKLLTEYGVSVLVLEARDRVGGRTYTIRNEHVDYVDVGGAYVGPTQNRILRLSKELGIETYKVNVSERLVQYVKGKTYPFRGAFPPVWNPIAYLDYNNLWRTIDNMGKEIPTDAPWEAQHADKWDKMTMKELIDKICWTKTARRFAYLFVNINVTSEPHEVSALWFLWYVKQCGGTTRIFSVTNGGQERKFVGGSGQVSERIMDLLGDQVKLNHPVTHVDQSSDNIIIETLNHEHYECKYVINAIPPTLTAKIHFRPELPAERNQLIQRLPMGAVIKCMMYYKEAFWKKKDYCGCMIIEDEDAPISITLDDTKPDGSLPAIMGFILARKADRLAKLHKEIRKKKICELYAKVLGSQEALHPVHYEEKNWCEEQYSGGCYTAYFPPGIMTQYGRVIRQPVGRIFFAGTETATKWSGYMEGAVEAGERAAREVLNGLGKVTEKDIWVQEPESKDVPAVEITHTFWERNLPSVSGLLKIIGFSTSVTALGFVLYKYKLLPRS
Summary of the method: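 Recombinant human MAO-A with kynuramine as substrate. The 4-hydroxyquinoline product was quantified by fluorescence spectrophotometry, and IC50 values were determined.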

Mus musculus [17] = assay: Pro-cognitive activity in C57Bl6 mouse assessed as attenuation of long-term memory deficit by measuring increase in exploration time for novel object at 25 nmol/uL, icv measured after 24 hrs by novel object recognition test; type: functional, organism-based
Summary of the method: (§3)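 Novel object recognition in adult male C57Bl6 mice. Habituation was 10 min in an empty arena. Twenty-four hours later, mice explored two identical objects for 5 min, then received an immediate 5 µL lateral-ventricle infusion at 1 µL/min. A 5-min retention test with one familiar and one novel object followed 24 h later. Scores were % exploration time and DI = (tN−tF)/(tN+tF).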

Mus musculus [18] = assay: Pro-cognitive activity in C57Bl6 mouse assessed as attenuation of long-term memory deficit by measuring increase in exploration time for novel object at 50 nmol/uL, icv measured after 24 hrs by novel object recognition test; type: functional, organism-based
Summary of the method: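 Male adult C57Bl6 mice (8–9 weeks), lateral-ventricle cannula implanted one week before. 10-min habituation to empty open-field arena; 24 h later, 5-min acquisition with two identical objects, followed immediately by 5 µL i.c.v. infusion at 1 µL/min. 5-min retention test 24 h after acquisition with one familiar and one novel object; percentage exploration time per object, two-way ANOVA with Bonferroni.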

Mus musculus [19] = assay: Pro-cognitive activity in C57Bl6 mouse assessed as attenuation of long-term memory deficit by measuring increase in exploration time for novel object by measuring discrimination index at 50 nmol/uL, icv measured after 24 hrs by novel object recognition test; type: functional; summary of the method: as §3
Mus musculus [20] = assay: Pro-cognitive activity in C57Bl6 mouse assessed as attenuation of long-term memory deficit by measuring increase in exploration time for novel object by measuring discrimination index at 25 nmol/uL, icv measured after 48 hrs by novel object recognition test; type: functional
Mus musculus [21] = assay: Pro-cognitive activity in C57Bl6 mouse assessed as attenuation of long-term memory deficit by measuring increase in exploration time for novel juvenile at 25 nmol/uL, icv measured after 48 hrs by novel object recognition test; type: functional, organism-based
Summary of the method: (§4)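 Male adult C57Bl6 mice (8–9 weeks), lateral-ventricle cannula implanted 7 days earlier. Social recognition: 10-min habituation to arena with two empty cups; 24 h later 10-min acquisition with an unfamiliar juvenile (3–4 weeks) under one wire cup. Immediately after, 5 µL i.c.v. infusion at 1 µL/min. Retention at 48 h with familiar and novel juvenile; percentage time exploring each cup (snout-to-cup contact).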

Mus musculus [22] = assay: Pro-cognitive activity in C57Bl6 mouse assessed as attenuation of long-term memory deficit by measuring increase in exploration time for novel juvenile at 50 nmol/uL, icv measured after 48 hrs by novel object recognition test; type: functional, organism-based; summary of the method: as §4
Mus musculus [23] = assay: Pro-cognitive activity in C57Bl6 mouse assessed as attenuation of long-term memory deficit by measuring increase in exploration time for novel juvenile by measuring discrimination index at 25 nmol/uL, icv measured after 48 hrs by novel object recognition test; type: functional
Summary of the method: (§5)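 Social recognition in adult male C57Bl6 mice with intracerebroventricular cannulae. Habituation was 10 min with two empty cups. Twenty-four hours later, a novel 3–4-week-old juvenile was placed under one cup for 10 min of exploration, followed immediately by a 5 µL infusion at 1 µL/min. Retention 48 h later offered familiar versus novel juvenile, scoring snout-to-cup contact. DI = (tN−tF)/(tN+tF).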

Mus musculus [24] = assay: Pro-cognitive activity in C57Bl6 mouse assessed as attenuation of long-term memory deficit by measuring increase in exploration time for novel juvenile by measuring discrimination index at 50 nmol/uL, icv measured after 48 hrs by novel object recognition test; type: functional; summary of the method: as §5
Mus musculus [25] = assay: Ex vivo activation of C57Bl6 mouse cortex homogenate CA assessed as increase in protein activity at 50 nmol/uL, icv measured after 30 mins by stopped flow spectrophotometric method; type: functional, organism-based
Summary of the method: (§6)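 Adult male C57Bl6 mice with lateral-ventricle cannulae received 5 µL at 1 µL/min. After 30 min, cortex and hippocampus were dissected on ice, homogenised in 20 mM Hepes pH 7.5 and spun at 20000g for 30 min. Stopped-flow CO2 hydration used 0.2 mM phenol red (557 nm), 20 mM NaClO4, 20°C and 1.7–17 mM CO2. Activity is expressed as % of vehicle mean; 6 mice/group.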

Mus musculus [26] = assay: Ex vivo activation of C57Bl6 mouse hippocampus homogenate CA assessed as increase in protein activity at 50 nmol/uL, icv measured after 30 mins by stopped flow spectrophotometric method; type: functional, organism-based; summary of the method: as §6

Sequence of Carbonic anhydrase 3 (Homo sapiens) (P07451 whole entry): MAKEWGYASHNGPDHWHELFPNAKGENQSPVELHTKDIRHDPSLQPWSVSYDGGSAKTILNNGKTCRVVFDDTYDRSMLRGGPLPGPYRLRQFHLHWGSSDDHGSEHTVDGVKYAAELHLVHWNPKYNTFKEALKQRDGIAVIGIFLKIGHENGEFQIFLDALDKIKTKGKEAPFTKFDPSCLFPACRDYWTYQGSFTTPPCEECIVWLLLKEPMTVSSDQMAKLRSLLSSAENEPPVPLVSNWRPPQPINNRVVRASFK
Sequence of Carbonic anhydrase 12 (Homo sapiens) (O43570 whole entry): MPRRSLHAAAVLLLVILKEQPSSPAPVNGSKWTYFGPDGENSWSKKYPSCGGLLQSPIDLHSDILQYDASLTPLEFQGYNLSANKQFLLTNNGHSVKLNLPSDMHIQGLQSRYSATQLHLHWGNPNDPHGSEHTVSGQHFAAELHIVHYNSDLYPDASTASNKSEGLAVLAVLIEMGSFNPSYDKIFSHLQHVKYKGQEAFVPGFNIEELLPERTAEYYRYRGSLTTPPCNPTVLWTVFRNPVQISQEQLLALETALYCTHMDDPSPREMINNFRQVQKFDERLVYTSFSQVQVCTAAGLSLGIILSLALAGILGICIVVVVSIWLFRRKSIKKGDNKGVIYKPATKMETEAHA
Sequence of Carbonic anhydrase 13 (Homo sapiens) (Q8N1Q1 whole entry, looked up): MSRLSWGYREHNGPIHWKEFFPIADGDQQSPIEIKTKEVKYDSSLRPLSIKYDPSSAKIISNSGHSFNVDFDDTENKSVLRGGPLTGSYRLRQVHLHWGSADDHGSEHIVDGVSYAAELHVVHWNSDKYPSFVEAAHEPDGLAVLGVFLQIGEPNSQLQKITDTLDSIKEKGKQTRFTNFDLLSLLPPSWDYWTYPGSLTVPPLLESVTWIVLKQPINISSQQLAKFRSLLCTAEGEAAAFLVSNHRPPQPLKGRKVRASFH
Sequence of Carbonic anhydrase 1 (Homo sapiens) (P00915 2-261 limits assumed): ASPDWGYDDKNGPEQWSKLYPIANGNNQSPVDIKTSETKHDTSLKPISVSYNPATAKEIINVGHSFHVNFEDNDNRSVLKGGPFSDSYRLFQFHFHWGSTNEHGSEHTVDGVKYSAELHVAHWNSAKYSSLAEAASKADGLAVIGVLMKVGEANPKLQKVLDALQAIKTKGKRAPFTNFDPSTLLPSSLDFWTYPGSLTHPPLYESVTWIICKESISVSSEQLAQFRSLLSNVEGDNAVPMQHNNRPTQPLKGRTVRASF
Sequence of Carbonic anhydrase 6 (Homo sapiens) (P23280 whole entry): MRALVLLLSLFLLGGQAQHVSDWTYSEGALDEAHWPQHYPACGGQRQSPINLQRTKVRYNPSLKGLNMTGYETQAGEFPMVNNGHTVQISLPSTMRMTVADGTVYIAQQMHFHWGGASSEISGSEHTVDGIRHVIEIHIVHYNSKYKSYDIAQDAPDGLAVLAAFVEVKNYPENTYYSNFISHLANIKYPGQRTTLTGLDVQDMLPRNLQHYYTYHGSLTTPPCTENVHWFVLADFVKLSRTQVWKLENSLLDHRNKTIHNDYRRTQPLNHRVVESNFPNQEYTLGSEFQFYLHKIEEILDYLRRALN
Sequence of Carbonic anhydrase 5B, mitochondrial (Homo sapiens) (Q9Y2D0 whole entry): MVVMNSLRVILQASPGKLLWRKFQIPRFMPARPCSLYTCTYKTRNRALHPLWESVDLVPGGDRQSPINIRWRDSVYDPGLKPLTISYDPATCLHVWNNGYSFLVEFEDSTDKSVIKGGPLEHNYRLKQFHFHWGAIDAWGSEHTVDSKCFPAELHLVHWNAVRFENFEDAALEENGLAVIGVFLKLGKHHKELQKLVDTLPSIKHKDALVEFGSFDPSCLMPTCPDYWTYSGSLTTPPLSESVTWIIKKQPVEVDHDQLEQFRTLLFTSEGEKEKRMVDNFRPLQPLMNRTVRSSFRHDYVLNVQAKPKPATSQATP
Sequence of Carbonic anhydrase 5A, mitochondrial (Homo sapiens) (P35218 whole entry): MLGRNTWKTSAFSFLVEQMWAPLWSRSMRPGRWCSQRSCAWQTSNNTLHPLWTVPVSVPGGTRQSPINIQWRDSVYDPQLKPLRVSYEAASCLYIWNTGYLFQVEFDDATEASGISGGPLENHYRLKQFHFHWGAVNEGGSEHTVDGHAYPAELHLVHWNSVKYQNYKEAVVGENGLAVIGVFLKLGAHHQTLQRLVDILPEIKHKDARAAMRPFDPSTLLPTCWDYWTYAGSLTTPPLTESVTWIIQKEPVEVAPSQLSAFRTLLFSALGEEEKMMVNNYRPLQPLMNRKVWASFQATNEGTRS
Sequence of Carbonic anhydrase 7 (Homo sapiens) (P43166 whole entry): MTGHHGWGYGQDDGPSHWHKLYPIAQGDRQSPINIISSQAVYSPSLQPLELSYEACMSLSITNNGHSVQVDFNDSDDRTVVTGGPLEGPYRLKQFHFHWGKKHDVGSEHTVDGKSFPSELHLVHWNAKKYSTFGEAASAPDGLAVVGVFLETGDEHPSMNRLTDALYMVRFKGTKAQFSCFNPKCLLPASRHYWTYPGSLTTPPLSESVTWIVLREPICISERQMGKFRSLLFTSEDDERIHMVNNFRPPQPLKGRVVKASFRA
Sequence of Carbonic anhydrase 14 (Homo sapiens) (Q9ULX7 whole entry): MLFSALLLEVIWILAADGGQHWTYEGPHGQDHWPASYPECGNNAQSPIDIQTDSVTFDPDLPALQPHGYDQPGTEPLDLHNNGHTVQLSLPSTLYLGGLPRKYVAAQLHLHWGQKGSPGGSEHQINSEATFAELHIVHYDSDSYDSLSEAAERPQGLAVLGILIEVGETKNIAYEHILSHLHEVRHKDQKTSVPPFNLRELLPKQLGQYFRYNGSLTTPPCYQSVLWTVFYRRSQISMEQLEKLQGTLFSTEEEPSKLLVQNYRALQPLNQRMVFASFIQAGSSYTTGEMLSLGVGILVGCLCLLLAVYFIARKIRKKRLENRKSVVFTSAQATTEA
Sequence of Carbonic anhydrase 4 (Homo sapiens) (P22748 whole entry): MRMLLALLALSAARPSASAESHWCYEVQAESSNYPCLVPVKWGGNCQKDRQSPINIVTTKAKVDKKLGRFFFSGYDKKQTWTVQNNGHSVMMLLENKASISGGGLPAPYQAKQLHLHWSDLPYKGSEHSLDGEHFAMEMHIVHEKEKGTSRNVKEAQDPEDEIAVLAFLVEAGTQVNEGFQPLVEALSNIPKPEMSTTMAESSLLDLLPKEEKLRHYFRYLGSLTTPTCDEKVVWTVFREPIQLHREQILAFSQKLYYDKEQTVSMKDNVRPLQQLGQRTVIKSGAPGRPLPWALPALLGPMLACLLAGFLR

SMILES	Ka [2] [µM]	Ka [3] [µM]	Ka [4] [µM]	Ka [5] [µM]	Ka [6] [µM]	Ka [8] [µM]	Ka [10] [µM]	Ka [11] [µM]	Ka [12] [µM]	Activity [13]	Activity [14]	further results
CC(N)Cc1ccccc1 (stereo not given) [AMPHETAMINE]	> 150	87.7	0.094	0.81	2.56	0.91	0.64	24.1	9.15	Toxic	Toxic	Ka [1]: > 150 µM; Ka [7]: > 150 µM; Ka [9]: > 150 µM; Activity [15]: Toxic
CC(N)C[Se]c1ccccc1 (stereo not given)	> 100	14.3	8.6	14.7	26.3	20.6	59.5	58.6	9.9	Non-Toxic	Non-Toxic	Ka ([1]; filed as activator): 9.9 µM; Ka ([7]; filed as activator): 57.2 µM; Ka ([9]; filed as activator): 49.6 µM; IC50 [16]: 9.79 µM; Activity (Mus musculus [17]): inactive; Activity (Mus musculus [18]): Active; Activity_index (Mus musculus [19]): 0.206; Activity_index (Mus musculus [20]): 0.006; Activity (Mus musculus [21]): inactive; Activity (Mus musculus [22]): Active; Activity_index (Mus musculus [23]): 0.011; Activity_index (Mus musculus [24]): 0.156; Activity (Mus musculus [25]): Active; Activity (Mus musculus [26]): Active
